Assay outcomes deposited in PubChem by several laboratories.
Hits are enriched below; roughly 4.2% of the tested compounds scored in any of these assays.
Ins promoter up: MIN6 insulin promoter up-regulation. 190,000 compounds, 0.3% hits. AID 1625. MIN6 insulin promoter-GFP reporter, high-content imaging; hits give high values. z-score at 5 µM;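 active means z-score above 3 at 5 µM with at least 500 cells counted in the well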
WT yeast gro inh: growth inhibition of WT yeast, mitochondrial fusion screen | AID 1362 | inhibition, % at 10 µM | mitochondrial fusion phenotypic screen, WT strain | 190,000 compounds, 2.1% hits; in the data active means inhibition above about 58%; tested in S. cerevisiae
Rad51 HR inh: blocks human Rad51 in homologous recombination | Q06609 | hRad51 DNA strand exchange, fluorescence dequenching | inhibition, % at 10 µM | 200,000 compounds, 0.085% hits;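 active means inhibition above 40% at the single screening dose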
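Material: human Rad51–ssDNA filaments; Probe or stimulus: labelled 47-mer dsDNA for strand exchange; Doses: single 10 µM dose; Incubation: 37 °C 15-min filament assembly, 30-min compound preincubation, 15-min exchange; Technique: FRET fluorescence dequenching, excitation 485 nm, emission 520 nm; Measure: Fluorescence-based percent inhibition, control- and blank-normalised; Benchmarks: plate control and blank wells.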
Autophagy HCS: alters autophagy in cells. MEF GFP-LC3 puncta imaging; test concentration mostly 10 µM. calls only at 10 µM (by protocol). 190,000 compounds, 0.98% hits. AID 463193;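 active means percentage of spot-positive cells more than 3 SD above its plate mean, without a fluorescence outlier flag or 80% toxicity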
Cl transport mod: modulators of human KCC2 chloride dependent transport; 190,000 compounds, 2.2% hits; B-score of Tl+ flux slope (higher = more flux/activation; lower = inhibition) at 10 µM; KCC2 cells, thallium flux FluoZin-2 fluorescence;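 active means thallium flux slope and its plate-corrected score both differing from the plate sample mean at a set confidence after two filtering rounds, in either direction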;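 further: slope of fluorescence scaled to starting intensity during 10 to 20 s after thallium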
SKKanGAS inh: inhibitors of SKKanGAS S. pyogenes growth in kanamycin (SK-promoter or general growth effect); inhibition, % at 7.5 µM; BacTiter-Glo, 6 h; AID 1662; 300,000 compounds, 1.3% hits;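 active means mean replicate score, as percent of positive control median, at least 50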;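 further: strain carries kanamycin resistance gene driven by streptokinase promoter and grows in 40 µg/ml kanamycin; loss of luminescence reflects streptokinase promoter inhibition or plain growth inhibition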
Hits are given with their value; n = inactive; u = inconclusive; x = not tested or not shown; + = active, no number.

SMILES	Ins promoter up	WT yeast gro inh	Rad51 HR inh	Autophagy HCS	Cl transport mod	SKKanGAS inh
Cc1c(CN2CCCC(C(=O)c3cccc(OC(C)C)c3)C2)c(=O)n(-c2ccccc2)n1C (centres undefined)	n	n	n	+	n	n
CCOC(=O)C1=C(C)NC(C)=C(C(=O)OCC)C1c1ccc([N+](=O)[O-])s1	n	x	n	x	n	51
N#Cc1c(N)nc(Sc2ccc(Cl)cc2)c(C#N)c1-c1ccccc1Cl	n	x	n	x	n	75
CC(C)NC(=O)N(Cc1ccccc1)Cc1cccs1	n	x	n	x	n	n
Cc1ccccc1NC(=O)C(=O)NC(C)CCc1ccccc1 (centres undefined)	n	n	n	n	n	u
CCc1nc(N)nc(N)c1-c1ccc(Cl)cc1	x	n	n	n	n	69.9
S=C(Nc1ccc(Cl)cc1Cl)Nc1ccccc1Oc1ccccc1	n	n	n	n	25	n
Cc1nc(SCc2ccc(C#N)cc2)n[nH]1	x	x	x	x	x	n
CN(Cc1ccccc1)C(=O)C1CCN(S(=O)(=O)c2ccc(-n3cnnn3)cc2)CC1	x	x	x	x	x	n
Nc1ccc(Oc2ccc3c(c2)C(=O)NC3=O)cc1	x	x	x	x	x	n
CN(CCc1ccccn1)C(=O)CCC1CCCN(C(=O)NC2CCCCC2)C1 (centres undefined)	n	n	x	n	n	n
COc1ccc(C(=O)N2c3cc4c(cc3C(C)=CC2(C)C)OCO4)cc1	n	60	n	n	n	n
CCCn1c(N)c(C(=S)NC(=O)C2CC2)c(=O)n(C)c1=O	n	n	x	n	14	x
CCN(C(=O)COC(=O)c1ccccc1NCCO)c1cccc2ccccc12	x	x	x	x	x	n
Cc1ccc(-c2ccc(SCC(=O)N3CCCc4ccccc43)nn2)cc1	n	n	n	n	n	n
O=C(OC1CCN(c2ncc(C(F)(F)F)cc2Cl)CC1)c1ccccc1	n	64	n	n	n	n
C=CCOc1ccc(/C=N/NC(=O)C(C)Sc2ccccn2)cc1OC (centres undefined)	x	n	n	n	n	n
O=[N+]([O-])c1ccc(N2CCN(S(=O)(=O)c3ccc(Cl)cc3)CC2)cc1NCC1CCCO1 (centres undefined)	n	n	n	+	n	n
Cc1cc(C)c2sc(NNC(=O)C3COc4ccccc4O3)nc2c1 (centres undefined)	n	n	x	n	n	x
COc1ccc(C(=O)c2sc3nc(C)cc(-c4cccs4)c3c2N)cc1	n	n	n	+	n	n
CCOc1ccccc1OCCCCCc1c(C)n[nH]c1C	n	x	n	n	n	61
Cc1noc(/C=C/c2cccnc2)c1[N+](=O)[O-]	x	x	x	x	x	n
Cn1c(=O)n(C)c2cc(NC(=O)COc3ccc(Cl)cc3)ccc21	3	n	n	n	n	n
O=C(NNC(=O)c1ccc(F)cc1)c1ccncc1	x	x	x	x	x	n
O=C(O)c1ccccc1N/N=C\c1ccnc2ccccc12	n	n	n	n	n	n
SMILES	Ins promoter up	WT yeast gro inh	Rad51 HR inh	Autophagy HCS	Cl transport mod	SKKanGAS inh
Cc1nc2c(C)cccn2c(=O)c1NC(=O)c1ccco1	x	x	x	x	x	n
COc1ccc(C(=O)Nc2sc(C)c(-c3ccccc3)c2C#N)cc1OC	x	n	n	n	n	54.0
Fc1ccc2nc(Nc3nc4cc5c(cc4s3)OCCO5)sc2c1	n	n	n	n	n	50
CCSc1ncc(/C=N/Nc2ccccc2)n1C	n	71	n	n	n	n
CC(=O)Nc1ccc(SCC(=O)c2c(N)n(Cc3ccccc3)c(=O)n(C)c2=O)cc1	n	x	n	x	n	n
O=C(NCC1(c2ccccc2)CCCC1)C1(c2ccccc2)CCCC1	n	83	n	n	n	n
CN(CCOc1ccccc1)C(=S)Nc1ccc(OC(F)F)cc1	x	x	x	x	x	n
CCOC(=O)/C(=N\Nc1ccc(OC)cc1)c1csc(Nc2ccccc2)n1	x	n	n	n	n	60.0
O=C(CSc1nc2ccc(Cl)cc2o1)NCc1ccc2c(c1)OCO2	4	n	n	n	n	n
O=C(Nc1ccc(Cl)c(C(=O)N2CCOCC2)c1)c1ccccc1	x	x	x	x	x	n
